Measured values as given in ChEMBL document CHEMBL2412978, “Effect of ring-constrained phenylpropyloxyethylamines on sigma receptors” (Bioorg Med Chem, 2013).
Calls of active or inactive are those of the source. The calls are words filed in the database; no cut-off is given here.

Tests used:
[1] = Displacement of [3H]di-o-tolylguanidine from sigma 2 receptor in rat brain homogenates after 120 mins by liquid scintillation counting; format: tissue-based
Rattus norvegicus = organism: Rattus norvegicus; assay: Selectivity ratio of Ki for sigma 2 receptor in rat brain homogenates to Ki for sigma 1 receptor in rat brain homogenates; format: tissue-based
Mus musculus [2] = assay: Anticonvulsant activity in Swiss Webster mouse assessed as reversal of cocaine-induced loss of righting reflexes at 30 mg/kg, ip administered 15 mins before cocaine challenge measured after 30 mins; format: functional, organism-based; design: dose 30 mg/kg
Procedure, shortened: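 Male Swiss Webster mice, n = 10/group, given test compound ip (0, 1, 10 or 30 mg/kg) 15 min before a convulsive dose of cocaine (70 mg/kg ip). Animals observed for convulsions for 30 min after cocaine injection. Groups compared by Fisher's exact test.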

[3] = molecular target: Kappa-type opioid receptor (Homo sapiens, UniProt P41145); assay: Displacement of [3H]U69,593 from human kappa opioid receptor expressed in CHO cells after 120 mins by liquid scintillation counting; format: cell-based
Procedure, shortened: (§1)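 Membranes from CHO cells stably expressing human μ, δ or κ opioid receptor. Radioligands: μ 1.3 nM [3H]DAMGO, δ 1.2 nM [3H]DPDPE, κ 1.7 nM [3H]U69,593; nonspecific with 1 μM of the matching unlabelled ligand.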

Mus musculus [4] = assay: Anticonvulsant activity in ip dosed Swiss Webster mouse assessed as reversal of cocaine-induced loss of righting reflexes administered 15 mins before cocaine challenge measured after 30 mins; format: functional, organism-based
Procedure, shortened: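 Male Swiss Webster mice, n = 10 per group, given test compound ip (0–30 mg/kg range across doses including vehicle 0) 15 min before convulsive cocaine 70 mg/kg ip. Animals watched 30 min after cocaine for occurrence of convulsions; groups compared by Fisher's exact test.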

Mu-type opioid receptor = Mu-type opioid receptor (Homo sapiens, UniProt P35372); assay: Displacement of [3H]DAMGO from human mu opioid receptor expressed in CHO cells after 120 mins by liquid scintillation counting; format: cell-based; procedure, shortened: as §1
Mu-type opioid receptor, sequence (P35372 whole entry): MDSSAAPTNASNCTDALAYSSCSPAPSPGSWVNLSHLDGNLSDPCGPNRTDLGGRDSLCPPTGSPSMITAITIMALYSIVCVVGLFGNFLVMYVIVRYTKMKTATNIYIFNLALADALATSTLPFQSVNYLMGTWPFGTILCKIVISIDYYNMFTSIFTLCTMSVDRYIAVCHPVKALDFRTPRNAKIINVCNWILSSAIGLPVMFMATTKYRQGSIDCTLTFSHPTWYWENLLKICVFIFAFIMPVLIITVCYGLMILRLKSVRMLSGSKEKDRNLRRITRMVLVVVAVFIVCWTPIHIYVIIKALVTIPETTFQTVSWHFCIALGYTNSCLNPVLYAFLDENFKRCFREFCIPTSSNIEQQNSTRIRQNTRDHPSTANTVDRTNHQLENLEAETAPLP

Kappa-type opioid receptor, sequence (P41145 whole entry): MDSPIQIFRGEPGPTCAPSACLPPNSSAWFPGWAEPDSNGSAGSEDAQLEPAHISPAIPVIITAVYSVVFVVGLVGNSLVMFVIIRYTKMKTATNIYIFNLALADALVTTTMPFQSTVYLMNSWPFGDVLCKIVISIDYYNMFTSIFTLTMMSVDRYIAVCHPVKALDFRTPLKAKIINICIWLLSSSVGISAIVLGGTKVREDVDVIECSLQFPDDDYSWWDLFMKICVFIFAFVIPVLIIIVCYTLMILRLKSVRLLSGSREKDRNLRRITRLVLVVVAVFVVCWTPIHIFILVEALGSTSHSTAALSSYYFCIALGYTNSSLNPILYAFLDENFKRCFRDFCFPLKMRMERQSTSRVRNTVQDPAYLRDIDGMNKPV

| SMILES | Ki [1] [nM] | Ratio Ki (Rattus norvegicus) | Ki [3] [µM] | Ki (Mu-type opioid receptor) [µM] | Activity (Mus musculus [2]) | Activity (Mus musculus [4]) |
| --- | --- | --- | --- | --- | --- | --- |
| CN(C)[C@H]1CCCC[C@@H]1OCCCc1ccccc1 (relative stereo) | 3800 | 65 |  |  |  |  |
| CN(C)[C@H]1CCCC[C@@H]1OC/C=C/c1ccccc1 (relative stereo) | 1100 | 240 |  |  |  |  |
| CN(CCc1ccccc1)[C@H]1CCCC[C@@H]1O (relative stereo) | 220 | 2 |  |  | Active |  |
| CN(CCCc1ccccc1)[C@H]1CCCC[C@@H]1O (relative stereo) | 6.7 | 0.4 |  | > 10 |  | Dose-dependent effect |
| c1ccc(CCN2CCCCC2)cc1 [1-PHENETHYLPIPERIDINE] | 140 | 5 |  |  |  |  |

More lines, main results first:

| Ki [1] [nM] | Ratio Ki (Rattus norvegicus) | Ki [3] [µM] | Ki (Mu-type opioid receptor) [µM] | SMILES | Activity (Mus musculus [2]) | Activity (Mus musculus [4]) |
| --- | --- | --- | --- | --- | --- | --- |
| > 10000 |  |  |  | CN(CCCc1ccccc1)[C@H]1CCCC[C@@H]1OCCCc1ccccc1 (racemic) |  |  |
| 570 | 7 | 21 |  | CN(CCc1ccccc1)[C@H]1CCCC[C@@H]1OCCCc1ccccc1 (relative stereo) |  |  |
